The source made the active and inactive calls. The calls are words filed in the database; no cut-off is given here.
How the values were obtained:
ARPE-19 [1] = test: Neuroprotective activity against Fenton reagent-induced ROS generation in human ARPE19 cells assessed as increase in GSH level at 1 mM after 2 hrs by DTNB method; assay type: functional, cell-based
Procedure, shortened: (§1)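 Cells grown in 60 or 150 mm dishes and exposed 2 h to Fenton reagent (1 mM H2O2 + 1 mM Fe2+) with or without 1 mM compound in 0.16% DMSO. Intracellular glutathione then measured. Mean ± SEM, n = 6. ANOVA.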

SH-SY5Y [2] = test: Neuroprotective activity against Fenton reagent-induced ROS generation-stimulated cytotoxicity in human SH-SY5Y cells assessed as cell viability at 1 mM after 2 hrs by MTS assay; assay type: functional, cell-based
Procedure, shortened: (§2)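 Cells in 96-well format exposed 2 h to Fenton reagent (1 mM H2O2 + 1 mM Fe2+) with or without 1 mM compound in 0.16% DMSO. Viability by MTS assay, normalized to untreated cells without Fenton reagent (100%). Mean ± SEM, n = 4. ANOVA.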

ARPE-19 [3] = test: Neuroprotective activity against Fenton reagent-induced ROS generation-stimulated cytotoxicity in human ARPE19 cells assessed as cell viability at 1 mM after 2 hrs by MTS assay; assay type: functional, cell-based; procedure, shortened: as §2
SH-SY5Y [4] = test: Neuroprotective activity against Fenton reagent-induced ROS generation in human SH-SY5Y cells assessed as increase in GSH level at 1 mM after 2 hrs by DTNB method; assay type: functional, cell-based; procedure, shortened: as §1
SH-SY5Y [5] = test: Antioxidant activity in human SH-SY5Y cells assessed as reduction of xanthine oxidase-mediated superoxide generation preincubated for 1 hr followed by xanthine oxidase challenge for 1 hr by MitoSOX staining-based fluorescence analysis; assay type: functional, cell-based
Procedure, shortened: (§3)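 Cells washed with PBS, then preincubated 1 h at 37 °C in serum-free medium with 1, 10, 100 or 1000 μM compound, or SOD 25 μg/mL as reference. Xanthine oxidase added (25 mU/mL; ~100 μM superoxide) for 1 h more. After a PBS wash, cells stained with MitoSOX Red (5 μM) for 2 h. Fluorescence read at Ex/Em 510/580 nm.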

ARPE-19 [6] = test: Antioxidant activity in human ARPE19 cells assessed as reduction of xanthine oxidase-mediated superoxide generation preincubated for 1 hr followed by xanthine oxidase challenge for 1 hr by MitoSOX staining-based fluorescence analysis; assay type: functional, cell-based; procedure, shortened: as §3
SH-SY5Y [7] = test: Neuroprotective activity against Fenton reagent-induced hydroxy radical-stimulated cytotoxicity in human SH-SY5Y cells assessed as cell survival at 1 to 1000 uM preincubated for 1 hr followed by Fenton reagent challenge for 2 hrs by fluorescence-based LIVE/DEAD viability/cytotoxicity assay; assay type: functional
Procedure, shortened: (§4)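 After a PBS wash, cells preincubated 1 h at 37 °C in serum-free medium with 1–1000 μM compound. Fenton reagent (Fe2+/H2O2, 100 μM final) then added for 2 h. Stained 15 min at 37 °C with calcein AM 8 μM and EthD-1 16 μM. Fluorescence read at 494/517 and 528/617 nm. % live cells calculated from blank-corrected single-dye controls; dead-cell control 70% ethanol. Mean ± SEM, n = 6.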

ARPE-19 [8] = test: Neuroprotective activity against Fenton reagent-induced hydroxy radical-stimulated cytotoxicity in human ARPE19 cells assessed as cell survival at 1 to 1000 uM preincubated for 1 hr followed by Fenton reagent challenge for 2 hrs by fluorescence-based LIVE/DEAD viability/cytotoxicity assay; assay type: functional; procedure, shortened: as §4
Brain = test: Drug uptake in brain of C57BL/6 mouse assessed per mg of protein at 80 mg/kg, po administered everyday for 14 days by HPLC-MS analysis; assay type: ADME, organism-based; details: in vivo, 336 h
Procedure, shortened: (§5)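 C57BL/6 mice fed chow containing 0.05% compound (~80 mg/kg/day average) for 14 days. Perfused with PBS; brain, lens and neural retina homogenized in ice-cold 10 mM acetate pH 4 with internal standard. Extracted with TCA precipitation and chloroform. Analyzed by reverse-phase C18 HPLC.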

[9] = Drug uptake in neural retina of C57BL/6 mouse assessed per mg of protein at 80 mg/kg, po administered everyday for 14 days by HPLC-MS analysis; assay type: ADME, organism-based; details: in vivo, 336 h; procedure, shortened: as §5
[10] = Drug uptake in lens of C57BL/6 mouse assessed per mg of protein at 80 mg/kg, po administered everyday for 14 days by HPLC-MS analysis; assay type: ADME, organism-based, Lens of camera-type eye; details: in vivo, 336 h; procedure, shortened: as §5
[11] = Metal chelating activity assessed as stoichiometric ratio of compound to Fe2+ ion at 0.1 to 0.5 mM of compound and metal ion mixture after 45 mins by spectrophotometric analysis; assay type: physicochemical; details: 0.75 h, 500 µM
Procedure, shortened: (§6)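 Job continuous-variation method at 23 °C. Compound dissolved in acetonitrile, then diluted to 0.1 mM stock in 1 mM acetate pH 6.5. Compound + ion at constant total 0.1–0.5 mM with varied mole fraction. After 45 min equilibration, UV absorbance scanned 210–310 nm. Stoichiometry taken from the intersection of lines. Mean ± SD, n = 3.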

[12] = Metal chelating activity assessed as stoichiometric ratio of compound to Fe3+ ion at 0.1 to 0.5 mM of compound and metal ion mixture after 45 mins by spectrophotometric analysis; assay type: physicochemical; details: 0.75 h, 500 µM; procedure, shortened: as §6
SH-SY5Y [13] = test: Cytotoxicity against human SH-SY5Y cells assessed as reduction in cell viability at 1 mM after 2 hrs by MTS assay; assay type: cell-based; details: 1000 µM
Procedure, shortened: (§7)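 ARPE-19 grown in DMEM + 4% FBS and SH-SY5Y in EMEM/F12 + 10% FBS, at 37 °C, 5% CO2. Plated at 1 × 10^4 cells/well. Exposed 2 h to 1 mM compound (0.16% DMSO) without oxidant. Viability by MTS. Mean ± SEM, n = 4, ANOVA versus blank control.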

[14] = Metal chelating activity assessed as stoichiometric ratio of compound to Cu+ ion at 0.1 to 0.5 mM of compound and metal ion mixture after 45 mins by spectrophotometric analysis; assay type: physicochemical; details: 0.75 h, 500 µM; procedure, shortened: as §6
[15] = Metal chelating activity assessed as stoichiometric ratio of compound to Cu2+ ion at 0.1 to 0.5 mM of compound and metal ion mixture after 45 mins by spectrophotometric analysis; assay type: physicochemical; details: 0.75 h, 500 µM; procedure, shortened: as §6
[16] = Metal chelating activity assessed as stoichiometric ratio of compound to Zn2+ ion at 0.1 to 0.5 mM of compound and metal ion mixture after 45 mins by spectrophotometric analysis; assay type: physicochemical; details: 0.75 h, 500 µM; procedure, shortened: as §6
[17] = Metal chelating activity assessed as stoichiometric ratio of compound to Mn2+ ion at 0.1 to 0.5 mM of compound and metal ion mixture after 45 mins by spectrophotometric analysis; assay type: physicochemical; details: 0.75 h, 500 µM; procedure, shortened: as §6
[18] = Metal chelating activity assessed as stoichiometric ratio of compound to Mg2+ ion at 0.1 to 0.5 mM of compound and metal ion mixture after 45 mins by spectrophotometric analysis; assay type: physicochemical; details: 0.75 h, 500 µM; procedure, shortened: as §6
[19] = Metal chelating activity assessed as stoichiometric ratio of compound to Ca2+ ion at 0.1 to 0.5 mM of compound and metal ion mixture after 45 mins by spectrophotometric analysis; assay type: physicochemical; details: 0.75 h, 500 µM; procedure, shortened: as §6
[20] = Cytotoxicity against human ARPE19 cells assessed as reduction in cell viability at 1 mM after 2 hrs by MTS assay; assay type: cell-based; details: arpe-19, 2 h, 1000 µM; procedure, shortened: as §7

Drug uptake (Brain)	Drug uptake [9]	Drug uptake [10]	SMILES	Activity (ARPE-19 [1])	Activity (SH-SY5Y [2])	Activity (ARPE-19 [3])	Activity (SH-SY5Y [4])	Activity (SH-SY5Y [5])	Activity (ARPE-19 [6])	Activity (SH-SY5Y [7])	Activity (ARPE-19 [8])	other results
3 ng/mg	Active	Active	CN(C)S(=O)(=O)N1CC(=O)N(c2ncc(O)cn2)C(=O)C1	Active	Active	Active	Active	Dose-dependent effect	Dose-dependent effect	Dose-dependent effect	Dose-dependent effect	–
–	Active	Active	COc1nc(N2C(=O)CCC2=O)nc(OC)c1O	Active	Active	Active	Active	Dose-dependent effect	Dose-dependent effect	Dose-dependent effect	Dose-dependent effect	Ratio [11]: 2.03; Ratio [12]: 2.12; Activity (SH-SY5Y [13]): Non-toxic; Ratio [14]: 2.03; Ratio [15]: 2.13; Ratio [16]: 2.01; Ratio [17]: 2.22; Ratio [18]: 0; Ratio [19]: 0; Activity [20]: Non-toxic
4 ng/mg	Active	Active	COc1nc(N2C(=O)CN(S(=O)(=O)N(C)C)CC2=O)nc(OC)c1O	–	–	–	–	–	–	–	–	–
